Experimental data: ChEMBL document CHEMBL1821588, “Synthesis and in vivo evaluation of [O-methyl-11C] N-[3,5-dichloro-2-(methoxy)phenyl]-4-(methoxy)-3-(1-piperazinyl)benzenesulfonamide as an imaging probe for 5-HT6 receptors” (Bioorg Med Chem, 2011); call rule not given here

Key:
[1] = Metabolic stability in baboon plasma assessed as unchanged radioligand at 2 mins by HPLC; format: ADME, cell-free; conditions: papio anubis, read-out: Stability
Summary of the method: (§1)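 Arterial blood sampled at 2, 6, 12, 30, 60 and 90 min post-injection and spun; 0.5 ml plasma mixed with 0.7 ml acetonitrile, vortexed, centrifuged 14,000 rpm 4 min. Supernatant run on reverse-phase ODS HPLC (acetonitrile/0.1 M ammonium formate 35:65, 2 ml/min) with radioactivity detection. Parent percentage corrected for background and decay; QC tracer sample injected at start and end.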

[2] = Metabolic stability in baboon plasma assessed as unchanged radioligand at 4 mins by HPLC; format: ADME, cell-free; conditions: papio anubis, read-out: Stability
[3] = Metabolic stability in baboon plasma assessed as unchanged radioligand at 12 mins by HPLC; format: ADME, cell-free; conditions: papio anubis, read-out: Stability; summary of the method: as §1
[4] = Metabolic stability in baboon plasma assessed as unchanged radioligand at 30 mins by HPLC; format: ADME, cell-free; conditions: papio anubis, read-out: Stability; summary of the method: as §1
[5] = Metabolic stability in baboon plasma assessed as unchanged radioligand at 60 mins by HPLC; format: ADME, cell-free; conditions: papio anubis, read-out: Stability; summary of the method: as §1
[6] = Metabolic stability in baboon plasma assessed as unchanged radioligand at 90 mins by HPLC; format: ADME, cell-free; conditions: papio anubis, read-out: Stability; summary of the method: as §1
[7] = Fraction unbound in human plasma by HPLC; format: ADME, cell-free
[8] = Fraction unbound in baboon plasma by HPLC; format: ADME, cell-free; conditions: papio anubis
[9] = Drug uptake in baboon temporal cortex at 5 mCi, iv measured during 90 mins; format: ADME, organism-based; conditions: papio anubis, in vivo, 1.5 h
Summary of the method: (§2)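 Fasted baboon immobilized with ketamine (10 mg/kg, im), then anesthetized with 1.5–2.0% isoflurane by endotracheal tube and kept at 37 °C. A 10 min transmission scan preceded tracer. Tracer given as 5 ± 1 mCi iv bolus (S.A. 2300 ± 250 Ci/mmol). Emission collected 90 min in 3-D mode on HR+ PET. Arterial samples (30 over 90 min) gave the input function.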

[10] = Drug uptake in baboon parahippocampal gyrus at 5 mCi, iv measured during 90 mins; format: ADME, organism-based; conditions: papio anubis, in vivo, 1.5 h; summary of the method: as §2
[11] = Drug uptake in baboon pareital cortex at 5 mCi, iv measured during 90 mins; format: ADME, organism-based; conditions: papio anubis, in vivo, 1.5 h; summary of the method: as §2
[12] = Drug uptake in baboon amygdala at 5 mCi, iv measured during 90 mins; format: ADME, organism-based; conditions: papio anubis, in vivo, 1.5 h; summary of the method: as §2
[13] = Drug uptake in baboon hippocampus at 5 mCi, iv measured during 90 mins; format: ADME, organism-based; conditions: papio anubis, in vivo, 1.5 h; summary of the method: as §2
[14] = Drug uptake in baboon prefrontal cortex at 5 mCi, iv measured during 90 mins; format: ADME, organism-based; conditions: papio anubis, in vivo, 1.5 h; summary of the method: as §2
[15] = Drug uptake in baboon anterior cingulate at 5 mCi, iv measured during 90 mins; format: ADME, organism-based; conditions: papio anubis, in vivo, 1.5 h; summary of the method: as §2
[16] = Drug uptake in baboon striatum at 5 mCi, iv measured during 90 mins; format: ADME, organism-based; conditions: papio anubis, in vivo, 1.5 h; summary of the method: as §2
[17] = Drug uptake in baboon cerebellum at 5 mCi, iv measured during 90 mins; format: ADME, organism-based; conditions: papio anubis, in vivo, 1.5 h; summary of the method: as §2

remaining at 2 min [1]: 99%
remaining at 4 min [2]: 94%
remaining at 0.2 h [3]: 71%
remaining at 0.5 h [4]: 45%
remaining at 1 h [5]: 32%
remaining at 1.5 h [6]: 27%
fraction unbound [7]: 0.01
fraction unbound [8]: 0.05
Drug uptake [9]: Active
Drug uptake [10]: Active
Drug uptake [11]: Active
Drug uptake [12]: Active
Drug uptake [13]: Active
Drug uptake [14]: Not Active
Drug uptake [15]: Not Active
Drug uptake [16]: Not Active
Drug uptake [17]: Not Active
Structure (SMILES): COc1ccc(S(=O)(=O)Nc2cc(Cl)cc(Cl)c2O[11CH3])cc1N1CCNCC1
